Results as given in paper PMC3631442 (ACS chemical biology, 2013).
Each block holds one molecule with its values, some of them ahead of it. No end group written: not given here. *: point of attachment. Biotin = O=C1N[C@H]2[C@H](CS[C@H]2CCCCC(=O)*)N1; PEG4 = NCCOCCOCCOCCOCCC(=O)O

Experiments:
Bfl-1 [1] = biological target: T1, Bfl-1 (Homo sapiens, UniProt Q16548); test: Fluorescence polarization competition with fluoresceinated Bim BH3; type: binding
T1 sequence (Q16548 1-151 limits assumed): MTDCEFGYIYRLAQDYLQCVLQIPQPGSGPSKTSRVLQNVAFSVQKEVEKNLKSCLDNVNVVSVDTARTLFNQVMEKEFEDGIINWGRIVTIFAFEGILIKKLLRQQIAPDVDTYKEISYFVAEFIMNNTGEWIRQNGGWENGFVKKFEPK

[2] = biological target: 18-residue fluoresceinated Bim BH3 peptide (human); test: fluorescence polarisation
[3] = biological target: Bid BH3 BH3 (Homo sapiens) (UniProt P55957); conditions: cited from earlier work
[4] = biological target: Puma BH3 BH3 (Homo sapiens) (UniProt Q9BXH1); conditions: cited from earlier work
Mcl-1 [5] = biological target: Mcl-1 (Homo sapiens, UniProt Q07820); test: Fluorescence polarization competition with fluoresceinated Bim BH3; type: binding
Bcl-w [6] = biological target: T2, Bcl-w (Homo sapiens, UniProt Q92843); test: as above; type: binding
T2 sequence (Q92843 1-193): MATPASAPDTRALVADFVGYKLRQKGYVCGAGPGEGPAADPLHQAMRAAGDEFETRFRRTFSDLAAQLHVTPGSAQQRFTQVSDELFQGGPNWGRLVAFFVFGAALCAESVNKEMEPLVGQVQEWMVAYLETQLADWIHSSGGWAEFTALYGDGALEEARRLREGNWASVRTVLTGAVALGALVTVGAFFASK

Bfl-1 [7] = biological target: T1, Bfl-1; test: Bio-layer interferometry; type: binding
Outline: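 Biotinylated 23-residue test peptide (free N-terminus, amidated C-terminus), at 0.1 mg/ml, loaded on streptavidin biosensors to ~0.42 response units. Protein at 2–3 concentrations (30–250 nM) associated for 10 min, then dissociated for 60 min in 20 mM phosphate, 50 mM NaCl, 0.1% BSA, pH 7.5. Off-rate upper bound taken from signal fluctuation over 1000 s. Association phase fit for kon and Rmax.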

Bcl-xL [8] = biological target: Bcl-xL (Homo sapiens, UniProt Q07817); test: Fluorescence polarization competition with fluoresceinated Bim BH3; type: binding
Bcl-2 [9] = biological target: Bcl-2 (Homo sapiens, UniProt P10415); test: as above; type: binding
Bcl-w [10] = biological target: Bcl-w (UniProt Q92843); test: fluorescence polarisation
Bfl-1 [11] = biological target: T3, Bfl-1; test: fluorescence polarisation
T3 sequence (Q16548 whole entry, species assumed, looked up): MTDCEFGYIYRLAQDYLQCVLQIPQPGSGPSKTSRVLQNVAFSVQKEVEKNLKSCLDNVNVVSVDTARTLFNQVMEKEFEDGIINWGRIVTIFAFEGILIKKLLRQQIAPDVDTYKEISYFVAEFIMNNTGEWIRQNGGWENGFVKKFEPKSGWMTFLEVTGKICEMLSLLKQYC

Mcl-1 [12] = biological target: T4, Mcl-1 (UniProt Q07820 1-350); test: BLI
Bcl-xL [13] = biological target: T5, Bcl-xL (UniProt Q07817-1 1-233); test: BLI
Mcl-1 [14] = biological target: T4, Mcl-1; test: fluorescence polarisation
Bcl-xL [15] = biological target: T5, Bcl-xL; test: fluorescence polarisation
Bcl-w [16] = biological target: T6, Bcl-w (UniProt Q92843 1-193); test: fluorescence polarisation
Bcl-2 [17] = biological target: T7, Bcl-2 (UniProt P10415 1-239); test: fluorescence polarisation
Bcl-w [18] = biological target: T6, Bcl-w; test: fluorescence polarisation; remark: listed apart in the source
Bcl-2 [19] = biological target: T7, Bcl-2; test: fluorescence polarisation; remark: listed apart in the source
Bfl-1 [20] = biological target: T3, Bfl-1; test: fluorescence polarisation; remark: listed apart in the source

Mcl-1 (Homo sapiens, UniProt Q07820), sequence (Q07820 whole entry): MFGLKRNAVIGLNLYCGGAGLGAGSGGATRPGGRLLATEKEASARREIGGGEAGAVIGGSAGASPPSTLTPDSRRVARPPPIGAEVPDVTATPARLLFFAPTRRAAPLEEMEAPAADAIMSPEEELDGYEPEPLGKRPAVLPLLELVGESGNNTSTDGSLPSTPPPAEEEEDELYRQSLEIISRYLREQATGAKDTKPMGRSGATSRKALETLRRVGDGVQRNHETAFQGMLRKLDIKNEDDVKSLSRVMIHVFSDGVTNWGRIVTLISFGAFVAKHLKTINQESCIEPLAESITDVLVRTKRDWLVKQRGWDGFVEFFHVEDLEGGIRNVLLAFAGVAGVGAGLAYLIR
T5 sequence (Q07817 whole entry): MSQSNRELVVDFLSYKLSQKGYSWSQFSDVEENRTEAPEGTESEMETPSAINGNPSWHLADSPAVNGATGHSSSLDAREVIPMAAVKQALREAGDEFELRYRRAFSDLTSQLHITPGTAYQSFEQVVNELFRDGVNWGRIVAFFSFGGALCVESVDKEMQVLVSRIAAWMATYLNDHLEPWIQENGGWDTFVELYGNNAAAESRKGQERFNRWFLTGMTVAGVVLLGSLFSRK
T7 sequence (P10415 whole entry): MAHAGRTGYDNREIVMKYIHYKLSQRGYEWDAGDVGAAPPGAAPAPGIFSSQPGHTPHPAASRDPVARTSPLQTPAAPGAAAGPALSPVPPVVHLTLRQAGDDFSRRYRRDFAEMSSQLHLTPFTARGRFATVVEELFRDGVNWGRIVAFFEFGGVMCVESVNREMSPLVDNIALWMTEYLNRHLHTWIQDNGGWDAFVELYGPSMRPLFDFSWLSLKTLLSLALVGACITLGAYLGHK
T4 sequence (Q07820 whole entry): as the sequence (Q07820 whole entry) above
Puma BH3 BH3 (Homo sapiens), sequence (Q9BXH1 130-155): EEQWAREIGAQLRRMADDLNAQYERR
Bcl-xL (Homo sapiens, UniProt Q07817), sequence (Q07817 whole entry): as the sequence (Q07817 whole entry) above
Bcl-2 (Homo sapiens, UniProt P10415), sequence (P10415 whole entry): as the sequence (P10415 whole entry) above
Bid BH3 BH3 (Homo sapiens), sequence (P55957 79-104): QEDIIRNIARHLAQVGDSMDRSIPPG

Molecule: Bfl-1 (domain or fragment)
Kd [2]: 4 nM

Molecule: Bfl-1 (from UniProt Q16548)
Kd [3]: 50 nM | Kd [4]: 50 nM

Molecule: Bim_D3fK with E3gV (peptide)
fold weakening of binding against Bim D3fK (Bcl-w [10]): 2.5 fold | fold increase in binding against Bim D3fK (Bfl-1 [11]): 2 fold

B1: Biotinylated FA1 (peptide)
peptide: {Biotin-PEG4}-RPEIWIAQELRRAGDVLNAYYAR-NH2
SMILES: CC[C@H](C)[C@H](NC(=O)[C@H](Cc1c[nH]c2ccccc12)NC(=O)[C@@H](NC(=O)[C@H](CCC(=O)O)NC(=O)[C@@H]1CCCN1C(=O)[C@H](CCCNC(=N)N)NC(=O)CCOCCOCCOCCOCCNC(=O)CCCC[C@@H]1SC[C@@H]2NC(=O)N[C@@H]21)[C@@H](C)CC)C(=O)N[C@@H](C)C(=O)N[C@@H](CCC(N)=O)C(=O)N[C@@H](CCC(=O)O)C(=O)N[C@@H](CC(C)C)C(=O)N[C@@H](CCCNC(=N)N)C(=O)N[C@@H](CCCNC(=N)N)C(=O)N[C@@H](C)C(=O)NCC(=O)N[C@@H](CC(=O)O)C(=O)N[C@H](C(=O)N[C@@H](CC(C)C)C(=O)N[C@@H](CC(N)=O)C(=O)N[C@@H](C)C(=O)N[C@@H](Cc1ccc(O)cc1)C(=O)N[C@@H](Cc1ccc(O)cc1)C(=O)N[C@@H](C)C(=O)N[C@@H](CCCNC(=N)N)C(N)=O)C(C)C
Kd (Mcl-1 [12]): ~6 nM | Kd (Bcl-xL [13]): ~33 nM

Molecule: Ac-RPEIWIAQGLRRIGDTWNAYYAR-NH2 [FW1 (unlabeled, 23 residues)]
Ki (Mcl-1 [14]): 0.2 nM | Ki (Bcl-xL [15]): 20 nM | Ki (Bcl-w [16]): 298 nM | Ki (Bcl-2 [17]): 31 nM

Molecule: Ac-IWIAQELRRIGDEFNAYY-NH2 (also: fluoresceinated, site not given here) [18-residue fluoresceinated Bim BH3 peptide]
Kd (Bcl-w [18]): 15 nM | Kd (Bcl-2 [19]): 5 nM

Molecule: H-RPEIWMAQVLRRFGDLLNAYYAR-OH [FD2]
Ki (Bfl-1 [20]): 3.8 nM | Ki (Bcl-xL [15]): 18 nM | Ki (Bcl-w [16]): 104 nM | Ki (Bcl-2 [17]): 223 nM

Molecule: Ac-RPEIWLAQYLRRLGDQINAYYAR-NH2 [FD1]
Ki (Bfl-1 [20]): 0.7 nM | Ki (Mcl-1 [14]): 0.1 nM | Ki (Bcl-xL [15]): 5 nM | Ki (Bcl-w [16]): 12 nM | Ki (Bcl-2 [17]): 7 nM

Molecule: Ac-RPEIWIAQELRRAGDVLNAYYAR-NH2 [FA1 (unlabeled, 23 residues)]
Ki (Bcl-xL [15]): 8 nM | Ki (Bcl-2 [17]): 313 nM

Second part, the molecule after the results:

Ki (Bfl-1 [1]): 0.7 ± 0.2 nM
Molecule: Ac-RPEIWLAQYLRRLGDQINAYYAR-NH2 [FD1]

Ki (Mcl-1 [5]): 1 ± 0.1 nM | Ki (Bcl-w [6]): 2 ± 1 nM | Kd (Bfl-1 [7]): ≤ 0.3 nM | koff (Bfl-1 [7]; pH 7.5, read-out: upper limit on koff, dissociation of Bfl-1 from surface-bound peptide): ≤ 1.5e-05 s⁻¹
Molecule: Ac-RPEIWIAQELRRAGDVLNAYYAR-NH2 [FA1]

Ki (Bfl-1 [1]): 3.8 ± 0.7 nM | specificity for Bfl-1 over Bcl-xL, Bcl-2 and Bcl-w (Bfl-1 [1]; from competition FP Ki values): 4-60 fold | Ki (Mcl-1 [5]): 1 ± 0.1 nM
Molecule: RPEIWMAQVLRRFGDLLNAYYAR [FD2]

fold lower Ki for Bfl-1 compared to Bcl-w (Bfl-1 [1]; from competition FP Ki values): ~ 37 fold | Ki (Bcl-xL [8]): 20 to 30 nM | Ki (Bcl-2 [9]): 20 to 30 nM
Molecule: Ac-RPEIWIAQGLRRIGDTWNAYYAR-NH2 [FW1]
